Here are results for 26 compounds from ChEMBL document CHEMBL2380235, “Discovery of N-{4-[(3-hydroxyphenyl)-3-methylpiperazin-1-yl]methyl-2-methylpropyl}-4-phenoxybenzamide analogues as selective kappa opioid receptor antagonists” (J Med Chem, 2013).

SMILES strings stand for the structures. Activity calls are given as the source filed them. The calls are words filed in the database; no cut-off is given here.

The target in test [1] is Mu-type opioid receptor (Homo sapiens) (UniProt P35372). The note with it: CHO.
Chain of Mu-type opioid receptor (Homo sapiens) (P35372 whole entry): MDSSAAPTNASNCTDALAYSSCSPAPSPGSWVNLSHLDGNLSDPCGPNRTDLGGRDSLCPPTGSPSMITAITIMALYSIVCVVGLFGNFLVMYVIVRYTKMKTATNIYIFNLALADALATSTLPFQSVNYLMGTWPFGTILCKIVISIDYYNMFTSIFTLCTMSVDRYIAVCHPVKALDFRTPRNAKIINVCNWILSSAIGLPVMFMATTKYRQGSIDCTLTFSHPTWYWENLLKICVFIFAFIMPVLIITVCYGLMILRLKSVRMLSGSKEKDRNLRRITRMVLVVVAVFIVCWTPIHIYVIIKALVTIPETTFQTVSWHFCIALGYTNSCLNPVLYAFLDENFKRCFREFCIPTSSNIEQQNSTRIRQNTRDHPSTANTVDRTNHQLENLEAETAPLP
In test [2] the target is Delta-type opioid receptor (Homo sapiens) (UniProt P41143). Put plainly: Antagonist activity at human delta opioid receptor expressed in CHO cells assessed as inhibition of DPDPE-stimulated [35S]GTPgammaS binding. It counts as functional, cell-based. The method, boiled down: (§1)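 Agonist concentration-response curves (eight concentrations, duplicate) were run with or without a single test-compound concentration. Ke = [L]/(DR−1), where [L] is the test-compound concentration and DR is the ratio of agonist EC50 with versus without compound. At least two test-compound concentrations were used, chosen to shift agonist EC50 rightward at least four-fold while keeping a clear upper asymptote.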
Chain of Delta-type opioid receptor (Homo sapiens) (P41143 whole entry): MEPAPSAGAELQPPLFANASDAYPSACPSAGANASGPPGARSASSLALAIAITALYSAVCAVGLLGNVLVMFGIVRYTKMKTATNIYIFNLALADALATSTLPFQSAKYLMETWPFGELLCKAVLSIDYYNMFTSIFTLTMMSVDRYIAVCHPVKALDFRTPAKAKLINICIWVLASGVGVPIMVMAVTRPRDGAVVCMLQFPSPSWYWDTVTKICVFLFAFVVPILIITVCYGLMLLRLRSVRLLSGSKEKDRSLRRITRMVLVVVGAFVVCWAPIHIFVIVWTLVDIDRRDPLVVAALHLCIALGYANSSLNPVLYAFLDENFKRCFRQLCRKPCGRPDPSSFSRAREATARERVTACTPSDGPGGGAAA
For orientation: Binding of GTPγS marks nucleotide exchange on a G protein.

For test [3] the target is unchanged. The test is described as follows: Intrinsic activity at human delta opioid receptor expressed in CHO cells at 10 uM by [35S]GTPgammaS binding assay. It counts as functional, cell-based.
Test [4] concerns the target Kappa-type opioid receptor (Homo sapiens) (UniProt P41145). The test is described as follows: Intrinsic activity at human kappa opioid receptor expressed in CHO cells at 10 uM by [35S]GTPgammaS binding assay. It counts as functional, cell-based.
Test [5] is filed under the species Homo sapiens. The test is described as follows: Selectivity ratio of Ke for human mu opioid receptor to Ke for human kappa opioid receptor.
Test [6] is filed under the species Homo sapiens. Put plainly: Selectivity ratio of Ke for human delta opioid receptor to Ke for human kappa opioid receptor.
Test [7] has as its target Kappa-type opioid receptor (Homo sapiens) (UniProt P41145). Put plainly: Antagonist activity at human kappa opioid receptor expressed in CHO cells assessed as inhibition of U69,593-stimulated [35S]GTPgammaS binding. It counts as functional, cell-based. In short, it runs like this: as §1

Chain of Kappa-type opioid receptor (Homo sapiens) (P41145 whole entry): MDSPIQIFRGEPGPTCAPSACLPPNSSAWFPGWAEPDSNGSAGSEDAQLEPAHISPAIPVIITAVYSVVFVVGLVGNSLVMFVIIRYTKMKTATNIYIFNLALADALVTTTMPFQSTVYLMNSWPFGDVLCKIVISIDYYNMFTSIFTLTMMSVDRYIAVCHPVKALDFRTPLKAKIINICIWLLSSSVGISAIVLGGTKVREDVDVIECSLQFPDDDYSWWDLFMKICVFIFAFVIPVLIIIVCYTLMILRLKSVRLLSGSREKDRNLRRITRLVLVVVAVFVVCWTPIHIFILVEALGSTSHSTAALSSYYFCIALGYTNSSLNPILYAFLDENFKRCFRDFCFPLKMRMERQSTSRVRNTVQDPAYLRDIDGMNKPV

Regarding `CC(C)[C@@H](CN1CCN(c2cccc(O)c2)[C@@H](C)C1)NC(=O)[C@H]1Cc2ccc(O)cc2CN1`, the Ke in test [1] was 74.2 nM; in test [2], 1310 nM. The result in test [3] and in test [4] was inactive.
With `CC(C)[C@@H](CN1CCN(c2cccc(O)c2)[C@@H](C)C1)NC(=O)c1ccc(Oc2ccccc2F)cc1`, the Ke in test [1] stood at 21.1 nM; in test [2], 96 nM; in test [7], 0.76 nM. Besides, the result in test [3] and in test [4] was inactive. Moreover, the Ratio Ke in the test filed under Homo sapiens [5] is 28; in the test listed under Homo sapiens [6], 126.
For `CC(C)[C@@H](CN1CCN(c2cccc(O)c2)[C@@H](C)C1)NC(=O)c1ccc(Oc2ccccc2)cn1`, the values for the Ke in test [1], in test [2] and in test [7] were 101 nM, 2020 nM and 2.8 nM, respectively. The outcome in test [3] and in test [4] was inactive. Besides, the Ratio Ke in the test filed under Homo sapiens [5] came to 36; in the test filed under Homo sapiens [6], 723.
As to `Cc1cccc(Oc2ccc(C(=O)N[C@H](CN3CCN(c4cccc(O)c4)[C@@H](C)C3)C(C)C)cc2)c1`, the Ke in test [1] was 13 nM; in test [2], 131 nM; in test [7] it was 0.17 nM. Further, the result in test [3] and in test [4] was inactive. Moreover, the Ratio Ke in the test filed under Homo sapiens [5] stood at 77; in the test filed under Homo sapiens [6], 771.
Consider `COc1ccc(C(=O)N[C@H](CN2CCN(c3cccc(O)c3)[C@@H](C)C2)C(C)C)cc1OC`, for which the result in test [3] was inactive. Besides, in the test filed under Homo sapiens [5], the Ratio Ke was 4. The Ke in test [7] came to 81.7 nM.
Consider `COc1cc(C(=O)N[C@H](CN2CCN(c3cccc(O)c3)[C@@H](C)C2)C(C)C)ccc1Oc1cccc(C)c1`, for which the figures for the Ke in test [1], in test [2] and in test [7] were 35.1 nM, 93 nM and 0.25 nM, respectively. Besides, the outcome in test [3] and in test [4] was inactive. Besides, the values for the Ratio Ke in the test listed under Homo sapiens [5] and in the test filed under Homo sapiens [6] were 140 and 372, respectively.
As for `CC(C)[C@@H](CN1CCN(c2cccc(O)c2)[C@@H](C)C1)NC(=O)c1ccc(Oc2cccc(Br)c2)cc1`, the Ke was found to be 17 nM in test [1], 42 nM in test [2] and 0.48 nM in test [7]. For the same compound, the outcome in test [3] and in test [4] was inactive. In addition, the Ratio Ke in the test filed under Homo sapiens [5] stood at 35; in the test listed under Homo sapiens [6] it was 88.
`Cc1ccc(O)c(Oc2ccc(C(=O)N[C@H](CN3CCN(c4cccc(O)c4)[C@@H](C)C3)C(C)C)cc2Cl)c1`: the Ke in test [1] is 8.2 nM; in test [2], 15 nM; in test [7], 3 nM. Further, the result in test [3] and in test [4] was inactive. In addition, the figures for the Ratio Ke in the test listed under Homo sapiens [5] and in the test listed under Homo sapiens [6] were 3 and 5, respectively.
On to `Cc1cccc(Oc2ccc(C(=O)N[C@H](CN3CCN(c4cccc(O)c4)[C@@H](C)C3)C(C)C)c(C)c2)c1`, for which the result in test [3] and in test [4] was inactive. Moreover, the results for the Ratio Ke in the test filed under Homo sapiens [5] and in the test listed under Homo sapiens [6] were 28 and 22, respectively. For the same compound, the Ke in test [7] worked out at 0.65 nM.
For the compound `Cc1cccc(Oc2ccc(C(=O)N[C@H](CN3CCN(c4cccc(O)c4)[C@@H](C)C3)C(C)C)c(O)c2)c1`, the outcome in test [3] and in test [4] was inactive. Further, the Ratio Ke amounted to 63 in the test listed under Homo sapiens [5] and 463 in the test filed under Homo sapiens [6]. Further, the Ke in test [7] came to 1.9 nM.
For `COc1ccc(Oc2ccc(C(=O)N[C@H](CN3CCN(c4cccc(O)c4)[C@@H](C)C3)C(C)C)cc2)cc1`, the results for the Ke in test [1], in test [2] and in test [7] were 17 nM, 1380 nM and 0.6 nM, respectively. In addition, the outcome in test [3] and in test [4] was inactive. In addition, the values for the Ratio Ke in the test listed under Homo sapiens [5] and in the test listed under Homo sapiens [6] were 28 and 2300, respectively.
Regarding `CC(C)[C@@H](CN1CCN(c2cccc(O)c2)[C@@H](C)C1)NC(=O)c1ccc(Oc2cccc(C(F)(F)F)c2)cc1`, the Ke was determined as 21 nM in test [1], 54 nM in test [2] and 1.2 nM in test [7]. The result in test [3] and in test [4] was inactive. In addition, the Ratio Ke is 18 in the test listed under Homo sapiens [5] and 45 in the test filed under Homo sapiens [6].
For `Cc1cccc(Oc2ccc(C(=O)N[C@H](CN3CCN(c4cccc(O)c4)[C@@H](C)C3)C(C)C)cc2O)c1`, the values for the Ke in test [1], in test [2] and in test [7] were 13.7 nM, 81 nM and 0.57 nM, respectively. The outcome in test [3] and in test [4] was inactive. In addition, the Ratio Ke was 24 in the test listed under Homo sapiens [5] and 142 in the test listed under Homo sapiens [6].
Regarding `CC(C)[C@@H](CN1CCN(c2cccc(O)c2)[C@@H](C)C1)NC(=O)c1ccc(Oc2cccc(F)c2)cc1`, the results for the Ke in test [1], in test [2] and in test [7] were 30 nM, 173 nM and 1.48 nM, respectively. Further, the outcome in test [3] and in test [4] was inactive. Moreover, the Ratio Ke was determined as 20 in the test listed under Homo sapiens [5] and 117 in the test filed under Homo sapiens [6].
Turning to `Cc1ccc(O)c(Oc2ccc(C(=O)N[C@H](CN3CCN(c4cccc(O)c4)[C@@H](C)C3)C(C)C)cc2)c1`, the result in test [3] and in test [4] was inactive.
As to `COc1cccc(Oc2ccc(C(=O)N[C@H](CN3CCN(c4cccc(O)c4)[C@@H](C)C3)C(C)C)cc2)c1`, the Ke in test [1] amounted to 33 nM; in test [2], 1500 nM; in test [7], 0.63 nM. For the same compound, the result in test [3] and in test [4] was inactive. The Ratio Ke in the test filed under Homo sapiens [5] amounted to 52; in the test listed under Homo sapiens [6], 2380.
Regarding `Cc1cccc(Oc2ccc(C(=O)N[C@H](CN3CCN(c4cccc(O)c4)[C@@H](C)C3)C(C)C)cc2Cl)c1`, the Ke in test [1] came out at 43 nM; in test [2] it was 1100 nM; in test [7], 0.29 nM. Besides, the outcome in test [3] and in test [4] was inactive. Further, the results for the Ratio Ke in the test listed under Homo sapiens [5] and in the test listed under Homo sapiens [6] were 148 and 3790, respectively.
Regarding `Cc1cc(C(=O)N[C@H](CN2CCN(c3cccc(O)c3)[C@@H](C)C2)C(C)C)ccc1Oc1ccccc1`, the Ke in test [1] amounted to 15 nM; in test [2], 435 nM; in test [7], 0.63 nM. The result in test [3] and in test [4] was inactive. For the same compound, the values for the Ratio Ke in the test filed under Homo sapiens [5] and in the test listed under Homo sapiens [6] were 24 and 691, respectively.
For `CC(C)[C@@H](CN1CCN(c2cccc(O)c2)[C@@H](C)C1)NC(=O)c1ccc(Oc2ccccc2O)cc1`, the Ke in test [1] worked out at 125 nM; in test [2] it was 960 nM; in test [7], 1.06 nM. Moreover, the result in test [3] and in test [4] was inactive. Besides, the values for the Ratio Ke in the test listed under Homo sapiens [5] and in the test listed under Homo sapiens [6] were 146 and 906, respectively.
As to `COc1ccccc1Oc1ccc(C(=O)N[C@H](CN2CCN(c3cccc(O)c3)[C@@H](C)C2)C(C)C)cc1`, the Ke in test [1] was 127 nM; in test [2], 869 nM; in test [7], 5.6 nM. Also, the result in test [3] and in test [4] was inactive. The Ratio Ke was found to be 23 in the test listed under Homo sapiens [5] and 155 in the test filed under Homo sapiens [6].
Turning to `COc1cc(Oc2cccc(C)c2)ccc1C(=O)N[C@H](CN1CCN(c2cccc(O)c2)[C@@H](C)C1)C(C)C`, the Ke in test [1] amounted to 49 nM; in test [2] it was 63 nM; in test [7] it was 1.3 nM. Further, the outcome in test [3] and in test [4] was inactive. Further, the Ratio Ke came to 38 in the test filed under Homo sapiens [5] and 48 in the test listed under Homo sapiens [6].
Regarding `CC(C)[C@@H](CN1CCN(c2cccc(O)c2)[C@@H](C)C1)NC(=O)c1ccc(Oc2ccccc2)nc1`, the Ke in test [1] amounted to 60 nM; in test [2] it was 1790 nM; in test [7], 1.6 nM. Further, the outcome in test [3] and in test [4] was inactive. The Ratio Ke in the test filed under Homo sapiens [5] worked out at 38; in the test filed under Homo sapiens [6], 1120.
For the compound `CC(C)[C@@H](CN1CCN(c2cccc(O)c2)[C@H](C)C1)NC(=O)[C@H]1Cc2ccc(O)cc2CN1`, the figures for the Ke in test [1] and in test [2] were 49.4 nM and 1550 nM, respectively. The outcome in test [3] and in test [4] was inactive.
Turning to `COc1cc(C(=O)N[C@H](CN2CCN(c3cccc(O)c3)[C@@H](C)C2)C(C)C)ccc1Oc1ccccc1O`, the Ke in test [1] was 74 nM; in test [7] it was 16.3 nM. In addition, the result in test [3] and in test [4] was inactive. The Ratio Ke in the test filed under Homo sapiens [5] came out at 5; in the test filed under Homo sapiens [6], 7.
For the compound `CC(C)[C@@H](CN1CCN(c2cccc(O)c2)[C@@H](C)C1)NC(=O)c1ccc(Oc2ccccc2O)c(Cl)c1`, the outcome in test [3] and in test [4] was inactive. The Ratio Ke in the test listed under Homo sapiens [5] was found to be 7; in the test listed under Homo sapiens [6], 42. The Ke in test [7] worked out at 5 nM.
For the compound `COc1cc(C(=O)N[C@H](CN2CCN(c3cccc(O)c3)[C@@H](C)C2)C(C)C)ccc1Oc1cc(C)ccc1O`, the result in test [3] and in test [4] was inactive. For the same compound, the Ratio Ke is 1.6 in the test listed under Homo sapiens [5] and 19 in the test filed under Homo sapiens [6]. For the same compound, in test [7], the Ke stood at 6.2 nM.
